Test results taken from ChEMBL document CHEMBL1130225, “Synthesis of a series of potent and orally bioavailable thrombin inhibitors that utilize 3,3-disubstituted propionic acid derivatives in the P3 position” (J Med Chem, 1997).
Several values for one entry are separate records, joined by “and”; a condition that tells them apart may be missing. Equal values may be shown once.

What was measured:
Plasminogen = Plasminogen (Homo sapiens, UniProt P00747); assay: Inhibitory activity against serine protease plasmin
Chain of Plasminogen (P00747 97-580 limits assumed): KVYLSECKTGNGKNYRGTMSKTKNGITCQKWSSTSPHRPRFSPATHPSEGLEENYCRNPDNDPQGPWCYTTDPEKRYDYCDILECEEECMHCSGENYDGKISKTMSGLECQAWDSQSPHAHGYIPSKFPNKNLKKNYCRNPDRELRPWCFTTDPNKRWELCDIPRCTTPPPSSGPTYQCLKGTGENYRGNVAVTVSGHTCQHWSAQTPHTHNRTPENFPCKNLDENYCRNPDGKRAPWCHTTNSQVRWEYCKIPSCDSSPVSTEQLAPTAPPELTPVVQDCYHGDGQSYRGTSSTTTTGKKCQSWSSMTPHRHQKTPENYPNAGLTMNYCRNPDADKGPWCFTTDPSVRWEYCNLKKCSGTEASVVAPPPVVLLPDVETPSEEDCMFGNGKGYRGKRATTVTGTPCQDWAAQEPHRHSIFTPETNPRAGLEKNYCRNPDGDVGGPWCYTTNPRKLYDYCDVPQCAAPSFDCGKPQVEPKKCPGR
Chain of Plasminogen (P00747 581-810 limits assumed): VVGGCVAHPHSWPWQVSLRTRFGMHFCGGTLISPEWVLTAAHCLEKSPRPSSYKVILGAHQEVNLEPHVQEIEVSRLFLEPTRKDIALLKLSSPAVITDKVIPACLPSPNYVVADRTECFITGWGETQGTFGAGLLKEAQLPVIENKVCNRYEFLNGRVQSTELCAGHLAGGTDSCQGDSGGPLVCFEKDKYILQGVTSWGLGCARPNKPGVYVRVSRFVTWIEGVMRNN

[1] = Half-life period after, intravenous injection of 1 mg/kg in dogs; assay type: ADME, organism-based, Canis lupus familiaris; parameters: dose 1 mg/kg, route intravenous; conditions: dog, in vivo
[2] = Area under curve was evaluated after intravenous injection of 1 mg/kg of compound in dogs; assay type: ADME, organism-based, Canis lupus familiaris; parameters: dose 1 mg/kg, route intravenous; conditions: dog, in vivo
Plasma kallikrein = Plasma kallikrein (Homo sapiens, UniProt P03952); assay: Inhibitory activity against serine protease plasma kallikrein
Chain of Plasma kallikrein (P03952 20-390 limits assumed): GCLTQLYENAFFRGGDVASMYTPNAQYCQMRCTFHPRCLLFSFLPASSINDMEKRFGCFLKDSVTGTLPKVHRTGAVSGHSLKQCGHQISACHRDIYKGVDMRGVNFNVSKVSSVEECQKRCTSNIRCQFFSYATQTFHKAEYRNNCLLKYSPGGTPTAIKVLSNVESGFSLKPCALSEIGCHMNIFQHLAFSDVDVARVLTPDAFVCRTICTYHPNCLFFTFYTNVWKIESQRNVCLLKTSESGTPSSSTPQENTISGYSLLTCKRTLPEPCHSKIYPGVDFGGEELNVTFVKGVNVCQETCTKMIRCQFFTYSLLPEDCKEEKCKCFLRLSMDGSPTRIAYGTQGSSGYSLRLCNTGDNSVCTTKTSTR
Chain of Plasma kallikrein (P03952 391-638 limits assumed): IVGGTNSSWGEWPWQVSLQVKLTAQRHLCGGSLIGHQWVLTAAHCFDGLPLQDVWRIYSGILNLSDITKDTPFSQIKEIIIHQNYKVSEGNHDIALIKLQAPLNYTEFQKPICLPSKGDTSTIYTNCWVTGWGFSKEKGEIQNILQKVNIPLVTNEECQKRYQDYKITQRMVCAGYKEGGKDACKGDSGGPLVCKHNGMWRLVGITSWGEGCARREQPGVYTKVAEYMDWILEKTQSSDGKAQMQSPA
Outline: (§1)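 Inhibition constants (Ki) for each serine protease are the average of at least two determinations, with assay variation of ±10%.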

[3] = Half-life period after, intravenous injection of 1 mg/kg in rats; assay type: ADME, organism-based; parameters: dose 1 mg/kg, route intravenous; conditions: rat, in vivo
[4] = Clearance from dog plasma after intravenous injection of 1 mg/kg of compound; assay type: ADME, organism-based, Canis lupus familiaris; parameters: dose 1 mg/kg, route intravenous
[5] = Oral bioavailability in rat (dose 10 mg/kg p.o.); assay type: ADME, organism-based; conditions: in vivo
Outline: (§2)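 Rats were given a single oral dose of 10 mg/kg as a suspension in 1% methocel. Oral bioavailability (F, %) was then determined.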

Homo sapiens = species: Homo sapiens; assay: concentration of compound in human required to double the activated thromboplastin time; assay type: functional
[6] = target: Tissue-type plasminogen activator (Homo sapiens, UniProt P00750); assay: Inhibitory activity against serine protease TPA; outline: as §1
Chain of Tissue-type plasminogen activator (P00750 whole entry): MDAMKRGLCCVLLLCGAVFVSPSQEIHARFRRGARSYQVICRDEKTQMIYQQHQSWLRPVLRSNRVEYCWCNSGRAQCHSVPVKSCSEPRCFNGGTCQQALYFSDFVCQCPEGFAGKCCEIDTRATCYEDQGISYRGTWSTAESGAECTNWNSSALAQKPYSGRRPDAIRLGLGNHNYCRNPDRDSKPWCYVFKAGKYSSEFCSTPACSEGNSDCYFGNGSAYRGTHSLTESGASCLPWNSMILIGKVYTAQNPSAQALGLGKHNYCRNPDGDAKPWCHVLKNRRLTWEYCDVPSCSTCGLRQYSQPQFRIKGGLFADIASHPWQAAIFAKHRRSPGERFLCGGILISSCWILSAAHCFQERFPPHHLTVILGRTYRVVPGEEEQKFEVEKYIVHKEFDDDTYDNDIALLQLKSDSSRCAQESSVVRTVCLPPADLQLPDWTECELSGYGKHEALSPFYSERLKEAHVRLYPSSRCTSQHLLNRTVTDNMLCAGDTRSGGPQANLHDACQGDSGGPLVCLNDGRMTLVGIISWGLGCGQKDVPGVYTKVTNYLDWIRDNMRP

Rattus norvegicus [7] = species: Rattus norvegicus; assay: Antithrombotic activity was assessed from the associated plasma protein binding in rat, determined in a thrombin chromogenic assay; assay type: functional
Coagulation factor X = Coagulation factor X (Homo sapiens, UniProt P00742); assay: Inhibitory activity against serine protease Coagulation factor X; outline: as §1
Chain of Coagulation factor X (P00742 41-179 limits assumed): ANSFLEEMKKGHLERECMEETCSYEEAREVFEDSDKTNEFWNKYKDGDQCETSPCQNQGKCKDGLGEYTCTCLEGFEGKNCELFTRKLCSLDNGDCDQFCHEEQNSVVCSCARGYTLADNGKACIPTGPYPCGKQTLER
Chain of Coagulation factor X (P00742 235-488 limits assumed): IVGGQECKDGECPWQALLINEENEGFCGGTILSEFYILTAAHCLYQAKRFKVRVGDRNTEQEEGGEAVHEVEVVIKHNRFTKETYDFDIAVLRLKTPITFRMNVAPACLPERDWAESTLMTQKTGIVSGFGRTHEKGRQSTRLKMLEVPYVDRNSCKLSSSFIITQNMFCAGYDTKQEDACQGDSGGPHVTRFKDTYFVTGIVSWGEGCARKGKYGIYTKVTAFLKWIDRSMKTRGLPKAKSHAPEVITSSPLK

[8] = Area under curve was evaluated after intravenous injection of 1 mg/kg of compound in rats; assay type: ADME, organism-based; parameters: dose 1 mg/kg, route intravenous; conditions: rat, in vivo
[9] = Partition coefficient (logP); assay type: physicochemical; conditions: octanol/water
[10] = Clearance from rat plasma after intravenous injection of 1 mg/kg of compound; assay type: ADME, organism-based; parameters: dose 1 mg/kg, route intravenous
Serine protease 1 = Serine protease 1 (Homo sapiens, UniProt P07477); assay: In vitro inhibition of human trypsin.; outline: as §1
Chain of Serine protease 1 (P07477 whole entry): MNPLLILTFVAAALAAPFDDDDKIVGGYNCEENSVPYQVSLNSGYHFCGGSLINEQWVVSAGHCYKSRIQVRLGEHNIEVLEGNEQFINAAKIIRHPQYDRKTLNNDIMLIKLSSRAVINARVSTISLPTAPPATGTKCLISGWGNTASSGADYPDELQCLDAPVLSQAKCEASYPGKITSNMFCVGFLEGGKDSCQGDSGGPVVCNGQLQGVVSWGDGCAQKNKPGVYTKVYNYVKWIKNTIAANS

[11] = Oral bioavailability in rat after peroral injection of 10 mg/kg of compound; assay type: ADME, organism-based; conditions: in vivo; outline: as §2
Prothrombin = Prothrombin (Homo sapiens, UniProt P00734); assay: Inhibition of Thrombin
Rattus norvegicus [12] = species: Rattus norvegicus; assay: Final concentration in rat plasma; assay type: functional, organism-based
Outline: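 Rats received an iv infusion at 10 µg/kg/min in saline for 120 min before a FeCl3 vascular insult. Plasma inhibitor level was measured at the end of the experiment.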

Rattus norvegicus [13] = species: Rattus norvegicus; assay: concentration of compound in rat required to double the activated thromboplastin time; assay type: functional
[14] = Oral bioavailability in dog after peroral injection of 5 mg/kg of compound; assay type: ADME, organism-based, Canis lupus familiaris; conditions: in vivo
Outline: (§3)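 Dogs were given a single oral dose of 5 mg/kg as a suspension in 1% methocel. Oral bioavailability (F, %) was then determined.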

[15] = Oral bioavailability (5 mg/kg, oral) was determined in dogs; assay type: ADME, organism-based, Canis lupus familiaris; conditions: dog, in vivo; outline: as §3
[16] = Antithrombotic activity was assessed from the associated plasma protein binding in Human, determined in a thrombin chromogenic assay; assay type: functional
[17] = Half-life period after, peroral injection of 5 mg/kg in dogs; assay type: ADME, organism-based, Canis lupus familiaris; parameters: dose 5 mg/kg, route oral; conditions: dog, in vivo, po
[18] = Oral bioavailability in rat (dose 10 mg/kg); assay type: ADME, organism-based; conditions: in vivo; outline: as §2
[19] = concentration of compound in human plasma required to double the activated thromboplastin time; assay type: functional
Rattus norvegicus [20] = species: Rattus norvegicus; assay: concentration of compound in rat plasma required to double the activated thromboplastin time; assay type: functional
[21] = Concentration of inhibitor in human plasma required to double the activated thromboplastin time; assay type: functional
Rattus norvegicus [22] = species: Rattus norvegicus; assay: Concentration of inhibitor in rat plasma required to double the activated thromboplastin time; assay type: functional
[23] = Oral bioavailability (5 mg/kg) was determined in dogs; assay type: ADME, organism-based, Canis lupus familiaris; conditions: dog, in vivo; outline: as §3
Rattus norvegicus [24] = species: Rattus norvegicus; assay: Antithrombotic activity was assessed from the associated plasma protein binding in Rats, determined in a thrombin chromogenic assay; assay type: functional

Row | SMILES | Ki (Plasminogen) [µM] | Ki (Plasma kallikrein) [µM] | Ki [6] [µM] | Ki (Coagulation factor X) [µM] | Ki (Serine protease 1) | Ki (Prothrombin) [nM] | other results
1 | NC1CCC(CNC(=O)[C@@H]2CCCN2C(=O)CC(c2ccccc2)c2ccccc2)CC1.O=C(O)C(F)(F)F (some centres not stated) | 744 | > 1000 | > 1000 | 980 | 353 nM and 350 nM | 2 | half-life [1]: 175 min; AUC [2]: 3.81 µM·h; half-life [3]: 268 min; clearance [4]: 10.2 mL/min/kg; bioavailability [5]: 10%; 2x APTT (Homo sapiens): 0.67 µM; Activity (Rattus norvegicus [7]): 7%; AUC [8]: 1.7 µM·h; logP [9]: 0.37; clearance [10]: 23.2 mL/min/kg; bioavailability [11]: 10%; Concentration (Rattus norvegicus [12]): 1600 nM; 2x APTT (Rattus norvegicus [13]): 0.65 µM; bioavailability [14]: 58%; bioavailability [15]: 58%; Activity [16]: 7%; half-life [17]: 156 min
2 | NC1CCC(CNC(=O)[C@@H]2CCCN2C(=O)CC2c3ccccc3CCc3ccccc32)CC1.O=C(O)C(F)(F)F (some centres not stated) |  |  |  |  |  | 17 | bioavailability [18]: 12%
3 | CC(CC(=O)N1CCC[C@H]1C(=O)NCC1CCC(N)CC1)(c1ccccc1)c1ccccc1 (some centres not stated) |  |  |  |  | 17000 nM | 16 | 
4 | Cl.NC1CCC(CNC(=O)[C@@H]2CCCN2C(=O)CC(C2CCCCC2)C2CCCCC2)CC1 (some centres not stated) | 176 | 170 | 84 | 220 | 2500 nM | 14 | 2x APTT [19]: 7.1 µM; bioavailability [5]: 56%; 2x APTT (Rattus norvegicus [20]): 7.2 µM; Activity (Rattus norvegicus [7]): 6%; logP [9]: 1.96; Concentration (Rattus norvegicus [12]): 658 nM; Activity [16]: 1%
5 | Cl.NC1CCC(CNC(=O)[C@@H]2CCCN2C(=O)CC2c3ccccc3C=Cc3ccccc32)CC1 (some centres not stated) | 414 | 775 | 268 | > 1000 | 1600 nM | 3 | bioavailability [18]: 51%; logP [9]: 0.27
6 | CC1CNc2c(cccc2S(=O)(=O)N[C@@H](CCCNC(=N)N)C(=O)N2CCC(C)C[C@@H]2C(=O)O)C1 (single isomer, unassigned) [ARGATROBAN] |  |  |  |  |  |  | 2x APTT [21]: 0.28 µM
7 | NC1CCC(CNC(=O)[C@@H]2CCCN2C(=O)CC(c2ccccc2)c2ccccn2)CC1 (single isomer, unassigned; diastereomer 1) | > 1000 | 767 | > 1000 | 370 | 890 nM | 1.8 | 
8 | NC1CCC(CNC(=O)[C@@H]2CCCN2C(=O)CC(c2ccccc2)c2cccnc2)CC1 (single isomer, unassigned; diastereomer 1) |  |  |  |  | 2800 nM | 10 | 
9 | NC1CCC(CNC(=O)[C@@H]2CCCN2C(=O)CC(c2ccccc2)C2CCCCC2)CC1 (single isomer, unassigned; diastereomer 1) |  |  |  |  | 1700 nM | 8 | 
10 | NC1CCC(CNC(=O)[C@@H]2CCCN2C(=O)CC(c2ccccc2)c2ccncc2)CC1 (single isomer, unassigned; diastereomer 1) |  |  |  |  | 19000 nM | 29 | 
11 | NC1CCC(CNC(=O)[C@@H]2CCCN2C(=O)CC(c2cccnc2)c2ccc3c(c2)OCO3)CC1.O=C(O)C(F)(F)F (single isomer, unassigned; diastereomer 2) | 572 | 1000 | > 500 | 1000 | 2600 nM | 0.28 | 2x APTT [19]: 0.3 µM; bioavailability [18]: < 5%; logP [9]: -1.62; 2x APTT (Rattus norvegicus [22]): 0.38 µM
12 | NC1CCC(CNC(=O)[C@@H]2CCCN2C(=O)CC(c2ccccc2)c2ccccn2)CC1 (single isomer, unassigned; diastereomer 2) |  |  |  |  | 5000 nM | 12 | 
13 | NC1CCC(CNC(=O)[C@@H]2CCCN2C(=O)CC(c2ccccc2)c2cccnc2)CC1.O=C(O)C(F)(F)F (single isomer, unassigned; diastereomer 2) | > 1000 | 476 | 746 | > 1000 | 2200 nM | 2.2 | 2x APTT [19]: 0.47 µM; logP [9]: -0.64; bioavailability [23]: 8%; Activity (Rattus norvegicus [24]): 56%; Activity [16]: 35%; 2x APTT (Rattus norvegicus [22]): 0.59 µM
14 | NC1CCC(CNC(=O)[C@@H]2CCCN2C(=O)CC(c2ccccc2)C2CCCCC2)CC1 (single isomer, unassigned; diastereomer 2) |  |  |  |  | 300 nM | 4 | 
15 | NC1CCC(CNC(=O)[C@@H]2CCCN2C(=O)CC(c2ccccc2)c2ccncc2)CC1 (single isomer, unassigned; diastereomer 2) | 744 | > 1000 | 436 | 400 | 2200 nM | 3.4 | 
16 | NC1CCC(CNC(=O)[C@@H]2CCCN2C(=O)CC(c2ccccc2)c2cccnc2)CC1 (single isomer, unassigned; diastereomer 2) |  |  |  |  |  |  | Concentration (Rattus norvegicus [12]): 2890 nM
17 | NC1CCC(CNC(=O)[C@@H]2CCCN2C(=O)CC(c2cccnc2)c2ccc3c(c2)OCO3)CC1 (single isomer, unassigned; diastereomer 2) |  |  |  |  |  |  | Concentration (Rattus norvegicus [12]): 4000 nM
18 | NC1CCC(CNC(=O)[C@@H]2CCCN2C(=O)CC(c2cccnc2)c2ccc3c(c2)OCO3)CC1 (stereo in doubt) |  |  |  |  | 1900 nM | 4.7 | 
